Experimental findings from ChEMBL document CHEMBL4184228, “Reversed isoniazids: Design, synthesis and evaluation against Mycobacterium tuberculosis” (Bioorg Med Chem, 2018) are described below.

In data set [1] the test system is Mycobacterium tuberculosis. Nature of the data set: Antimycobacterial activity against Mycobacterium tuberculosis H37Rv by two fold serial dilution based fluorescence assay. The data set is classed as functional. An outline of the steps: (§1)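 MGIT 960 (BACTEC) broth assay in 7H9 with 1% OADC and 0.05% Tween 80. Compounds are 10 mM DMSO stocks, two-fold serially diluted, final DMSO ≤1.2%, top concentration 10 µM. Tubes incubated at 37°C with growth units read daily. MIC99 is set against a 1% drug-free growth control tube.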

In data set [2] the test system is Mycobacterium tuberculosis. In words: Antimycobacterial activity against XDR Mycobacterium tuberculosis isolate X_3 at 10 uM by two fold serial dilution based fluorescence assay. The data set is classed as functional. In a few lines: as §1
In data set [3] the test system is Mycobacterium tuberculosis. Nature of the data set: Antimycobacterial activity against XDR Mycobacterium tuberculosis isolate TT149 at 10 uM by two fold serial dilution based fluorescence assay. The data set is classed as functional. An outline of the steps: as §1
The next data set has as its system CHO. Nature of the data set: Cytotoxicity against CHO cells. The data set is classed as cell-based. Conditions: Cricetulus griseus.
Data set [4] relates to Mycobacterium tuberculosis. In words: Antimycobacterial activity against XDR Mycobacterium tuberculosis isolate X_61 by two fold serial dilution based fluorescence assay. The data set is classed as functional. An outline of the steps: as §1
Data set [5] has as its system Mycobacterium tuberculosis. In words: Antimycobacterial activity against XDR Mycobacterium tuberculosis isolate X_60 by two fold serial dilution based fluorescence assay. The class given is functional. In a few lines: as §1
Data set [6] in a line: Cytotoxicity against human THP1 cells assessed as decrease in cell viability after 24 hrs by MTT assay. The data set is classed as cell-based. Conditions: THP-1 cells. In a few lines: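 THP-1 cells at 1.5 x 10^4/well are exposed to a range of compound concentrations for 24 h. MTT is then added for 4 h at 37°C, followed by solubilisation buffer for 30 min. A570 is read. Cytotoxicity % = 100 − [100 × (OD with drug/OD without drug)]. An IC20 cut-off is used to set concentrations for the macrophage work.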
Background: Formazan colour is commonly taken as a measure of viable cells.

Structures are written as SMILES. Converted amounts (≈) assume the structure as drawn. The source made the active and inactive calls. A value given as a limit tells only on which side of the number the result lay.

As a reminder, the MIC99 is an inhibitory concentration at the 99% level, which refers to growth in some studies and to a panel of isolates in others. As usually defined, the IC50 is the concentration at which inhibition is half-maximal. A low value points to greater potency in that assay. Broadly, the IC20 is the concentration needed for an effect of 20%.

For the compound `O=C(NNCCCN1CCN(C2c3ccccc3CCc3ccccc32)CC1)c1ccncc1`, the MIC99 in data set [1] was found to be 5 µM (≈ 2.28 µg/mL). The outcome in data set [2] and in data set [3] was inactive.
Compound `O=C(NNCCCN1CCC(=C2c3ccccc3Sc3ccc(Cl)cc32)CC1)c1ccncc1` showed an IC50 in the data set with CHO of 296 µM. Moreover, the values for the MIC99 in data set [1], in data set [4] and in data set [5] were 0.625 µM (≈ 0.307 µg/mL), 2.5 µM (≈ 1.23 µg/mL) and over 10 µM, respectively. Further, the outcome in data set [2] and in data set [3] was inactive.
In the data set on CHO, `O=C(NNCCCN1CCN(CC(O)(c2ccccc2)c2ccccc2)CC1)c1ccncc1` registered an IC50 of 174 µM. Also, the MIC99 was 1.25 µM (≈ 0.574 µg/mL) in data set [1], 5 µM (≈ 2.3 µg/mL) in data set [4] and over 10 µM in data set [5]. Moreover, the result in data set [2] and in data set [3] was inactive.
Regarding `O=C(NNCCCNCCCN1c2ccccc2Sc2ccc(Cl)cc21)c1ccncc1`, in data set [1], the MIC99 came out at 5 µM (≈ 2.34 µg/mL). The outcome in data set [2] and in data set [3] was inactive.
`O=C(NNCCCN1c2ccccc2CCc2ccccc21)c1ccncc1` showed an MIC99 in data set [1] of 1 µM (≈ 0.372 µg/mL). Besides, in data set [6], the IC20 at 24 h was over 100 µM. In addition, the outcome in data set [2] and in data set [3] was inactive.
Turning to `O=C(NNCCCN1CCC(N2c3ccccc3Sc3ccc(Cl)cc32)CC1)c1ccncc1`, the IC50 with CHO is 37.4 µM. Moreover, the MIC99 in data set [1] is 1 µM (≈ 0.494 µg/mL); in data set [4] it was over 10 µM; in data set [5] it was over 10 µM. Besides, the concentration for an effect of 20% (IC20) at 24 h in data set [6] came out at 2.2 µM. Besides, the result in data set [2] and in data set [3] was inactive.
With `O=C(NNCCCN1c2ccccc2Sc2ccccc21)c1ccncc1`, in data set [1], the MIC99 is 1 µM (≈ 0.376 µg/mL). The IC20 at 24 h in data set [6] is over 100 µM. Also, the outcome in data set [2] and in data set [3] was inactive.
Compound `O=C(NNCCCN1c2ccccc2Sc2ccc(Cl)cc21)c1ccccc1` returned an MIC99 in data set [1] of over 10 µM. Further, the IC20 at 24 h in data set [6] was over 100 µM. Besides, the outcome in data set [2] and in data set [3] was inactive.
For the compound `O=C(NNCCCN1CCN(C(c2ccccc2)(c2ccccc2)c2ccccc2)CC1)c1ccncc1`, 97.6 µM corresponded to half-maximal inhibition with CHO (IC50). For the same compound, the MIC99 worked out at 1.25 µM (≈ 0.632 µg/mL) in data set [1], 2.5 µM (≈ 1.26 µg/mL) in data set [4] and 2.5 µM (≈ 1.26 µg/mL) in data set [5]. In addition, the result in data set [2] and in data set [3] was inactive.
In data set [1], `O=C(NNCCCN1c2ccccc2Sc2ccc(Cl)cc21)c1ccncc1` showed an MIC99 of 0.25 µM (≈ 0.103 µg/mL). For the same compound, in data set [6], the IC20 at 24 h amounted to 24.4 µM. For the same compound, the result in data set [2] and in data set [3] was inactive.
Regarding `O=C(NNCCCN1CCC(=C2c3ccccc3Sc3ccccc32)CC1)c1ccncc1`, the IC50 in the data set with CHO came out at 152 µM. The MIC99 in data set [1] is 1.25 µM (≈ 0.571 µg/mL); in data set [4], 2.5 µM (≈ 1.14 µg/mL); in data set [5] it was over 10 µM. In addition, the outcome in data set [2] and in data set [3] was inactive.
With `NNC(=O)c1ccncc1` [ISONIAZID], the IC50 in the data set on CHO was over 100 µM. The MIC99 in data set [1] is 0.73 µM (≈ 0.1 µg/mL); in data set [2], over 10 µM; in data set [4], 2.5 µM (≈ 0.343 µg/mL); in data set [5], over 10 µM; in data set [3] it was over 10 µM. Further, the IC20 at 24 h in data set [6] is over 100 µM.
In the data set with CHO, `O=C(NNCCCN1CCN(C(c2ccccc2)c2ccccc2)CC1)c1ccncc1` yielded an IC50 of 48.1 µM. The MIC99 in data set [1] is 5 µM (≈ 2.15 µg/mL); in data set [4], 5 µM (≈ 2.15 µg/mL); in data set [5] it was over 10 µM. Also, the outcome in data set [2] and in data set [3] was inactive.
Compound `O=C(NNCCCN1CCC(=C2c3ccccc3C=Cc3ccccc32)CC1)c1ccncc1` yielded an IC50 in the data set with CHO of 148 µM. In addition, the values for the MIC99 in data set [1], in data set [4] and in data set [5] were 1.25 µM (≈ 0.563 µg/mL), 5 µM (≈ 2.25 µg/mL) and over 10 µM, respectively. The result in data set [2] and in data set [3] was inactive.
Compound `O=C(NNCCCN1c2ccccc2Sc2ccccc21)c1ccccc1` had an MIC99 in data set [1] of over 10 µM. Besides, the IC20 at 24 h in data set [6] is over 100 µM. The result in data set [2] and in data set [3] was inactive.
With `CN(C)CCCN1c2ccccc2Sc2ccc(Cl)cc21` [CHLORPROMAZINE], in data set [6], the IC20 at 24 h is 4 µM.
As to `O=C(NNCCCN1CCC(N2c3ccccc3Sc3ccccc32)CC1)c1ccncc1`, inhibition in the data set with CHO was half-maximal at 122 µM (IC50). Further, the MIC99 in data set [1] is 5 µM (≈ 2.3 µg/mL); in data set [4], 2.5 µM (≈ 1.15 µg/mL); in data set [5] it was over 10 µM. In addition, the result in data set [2] and in data set [3] was inactive.
In data set [1], `O=C(NNCCCNCCCN1c2ccccc2Sc2ccccc21)c1ccncc1` yielded an MIC99 of 5 µM (≈ 2.17 µg/mL). The outcome in data set [2] and in data set [3] was inactive.
